In ChEMBL document CHEMBL1122111, “Allergenic alpha-methylene-gamma-butyrolactones. Stereospecific syntheses of (+)- and (-)-gamma-methyl-alpha-methylene-gamma-butyrolactones. A study of the specificity of (+) and (-) enantiomers in inducing allergic contact dermatitis” (1982):
Where “and” joins values, the source holds several entries; their conditions need not be identical. Identical values can stand only once.

Tests used:
Format in all cases: functional
Cavia porcellus [1] = species on record: Cavia porcellus; experiment: Tested for effect on guinea pigs sensitized with (+/-)-5-Methyl-3- methylene-dihydro-furan-2-one; Number of sensitive animals out of 8 tested
In short: (§1)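 Female albino Hartley guinea pigs (250–300 g), sensitized by three intradermal nuchal injections of 0.1 mL on alternate days. The emulsion was 1:1 FCA/saline with 10% racemate (5% of each antipode). After 2 weeks rest, 0.25 mL of 1% or 2% methylene chloride solution was applied to a 2-cm2 area. Reactions were scored 0–3 every 24 h; av = summed scores/animals.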

Cavia porcellus [2] = species on record: Cavia porcellus; experiment: Tested for effect on guinea pigs sensitized with (R)5-Methyl-3- methylene-dihydro-furan-2-one; Number of sensitive animals out of 8 tested
In short: (§2)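 Female albino Hartley guinea pigs (250–300 g) received three 0.1-mL intradermal nuchal injections on alternate days of a 1:1 FCA/saline emulsion with 5% (+)-enantiomer. After 2 weeks rest, 0.25 mL of 1% or 2% methylene chloride solution was deposited on a 2-cm2 circle and read every 24 h. Erythema/swelling was scored 0–3; av = summed intensities divided by animal number.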

Cavia porcellus [3] = species on record: Cavia porcellus; experiment: Tested for effect on guinea pigs sensitized with (R)-5-Methyl-3-methylene-dihydro-furan-2-one; Number of sensitive animals out of 8 tested; in short: as §2
Cavia porcellus [4] = species on record: Cavia porcellus; experiment: Tested for effect on guinea pigs sensitized with (S)5-Methyl-3- methylene-dihydro-furan-2-one; Number of sensitive animals out of 8 tested
In short: (§3)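 Sensitization: female albino Hartley guinea pigs (250–300 g) were given three alternate-day 0.1-mL intradermal nuchal injections of 1:1 FCA/saline emulsion containing 5% (−)-enantiomer. Challenge after 2 weeks rest used 0.25 mL of 1% or 2% methylene chloride solution on a 2-cm2 area, read every 24 h. The scale was 0 (none) to 3 (erythema/swelling beyond area); av = summed scores/animals.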

Cavia porcellus [5] = species on record: Cavia porcellus; experiment: Tested for effect on guinea pigs sensitized with (+/-)-5-Methyl-3- methylene-dihydro-furan-2-one and av is calculated by adding the test intensity and divided by the number of animals; in short: as §1
Cavia porcellus [6] = species on record: Cavia porcellus; experiment: Tested for effect on guinea pigs sensitized with (R)5-Methyl-3- methylene-dihydro-furan-2-one and av is calculated by adding the test intensity and divided by the number of animals; in short: as §2
Cavia porcellus [7] = species on record: Cavia porcellus; experiment: Tested for effect on guinea pigs sensitized with (S)5-Methyl-3- methylene-dihydro-furan-2-one and av is calculated by adding the test intensity and divided by the number of animals; in short: as §3
Cavia porcellus [8] = species on record: Cavia porcellus; experiment: Tested for effect on guinea pigs sensitized with (+/-)-5-Methyl-3- methylene-dihydro-furan-2-one; Number of sensitive animals; in short: as §1
Cavia porcellus [9] = species on record: Cavia porcellus; experiment: Tested for effect on guinea pigs sensitized with (R)5-Methyl-3- methylene-dihydro-furan-2-one and number of animals showing erythema covering the part of the test area; in short: as §2
Cavia porcellus [10] = species on record: Cavia porcellus; experiment: Tested for effect on guinea pigs sensitized with (R)5-Methyl-3- methylene-dihydro-furan-2-one and number of animals showing erythema covering the whole test area; in short: as §2
Cavia porcellus [11] = species on record: Cavia porcellus; experiment: Tested for effect on guinea pigs sensitized with (+/-)-5-Methyl-3- methylene-dihydro-furan-2-one and number of animals showing erythema and swelling of the test area; in short: as §1
Cavia porcellus [12] = species on record: Cavia porcellus; experiment: Tested for effect on guinea pigs sensitized with (+/-)-5-Methyl-3- methylene-dihydro-furan-2-one and number of animals showing erythema covering the part of the test area; in short: as §1
Cavia porcellus [13] = species on record: Cavia porcellus; experiment: Tested for effect on guinea pigs sensitized with (+/-)-5-Methyl-3- methylene-dihydro-furan-2-one and number of animals showing erythema covering the whole test area; in short: as §1
Cavia porcellus [14] = species on record: Cavia porcellus; experiment: Tested for effect on guinea pigs sensitized with (+/-)-5-Methyl-3- methylene-dihydro-furan-2-one and number of animals showing no reaction; in short: as §1
Cavia porcellus [15] = species on record: Cavia porcellus; experiment: Tested for effect on guinea pigs sensitized with (R)5-Methyl-3 -methylene-dihydro-furan-2-one and number of animals showing erythema covering the part of the test area; in short: as §2
Cavia porcellus [16] = species on record: Cavia porcellus; experiment: Tested for effect on guinea pigs sensitized with (R)5-Methyl-3 -methylene-dihydro-furan-2-one and number of animals showing erythema covering the whole test area; in short: as §2
Cavia porcellus [17] = species on record: Cavia porcellus; experiment: Tested for effect on guinea pigs sensitized with (S)5-Methyl-3 -methylene-dihydro-furan-2-one and number of animals showing erythema covering the whole test area; in short: as §3
Cavia porcellus [18] = species on record: Cavia porcellus; experiment: Tested for effect on guinea pigs sensitized with (S)5-Methyl-3- methylene-dihydro-furan-2-one and number of animals showing erythema covering the whole test area; in short: as §3
Cavia porcellus [19] = species on record: Cavia porcellus; experiment: Tested for effect on guinea pigs sensitized with (S)5-Methyl-3- methylene-dihydro-furan-2-one and number of animals showing no reaction; in short: as §3
Cavia porcellus [20] = species on record: Cavia porcellus; experiment: Tested for effect on guinea pigs sensitized with (R)-5-Methyl-3-methylene -dihydro -furan-2-one, Number of sensitive animals out of 8 tested; in short: as §2
Cavia porcellus [21] = species on record: Cavia porcellus; experiment: Tested for effect on guinea pigs sensitized with (S)5-Methyl-3-methylene-dihydro- furan-2-one; Number of sensitive animals out of 8 tested; in short: as §3
Cavia porcellus [22] = species on record: Cavia porcellus; experiment: Tested for effect on guinea pigs sensitized with (+/-)-5-Methyl-3-methylene-dihydro-furan-2-one, Number of sensitive animals out of 8 tested; in short: as §1
Cavia porcellus [23] = species on record: Cavia porcellus; experiment: Tested for effect on guinea pigs sensitized with (R)-5-Methyl-3-methylene -dihydro -furan-2-one,av is calculated by adding the test intensity and divided by the number of animals; in short: as §2
Cavia porcellus [24] = species on record: Cavia porcellus; experiment: Tested for effect on guinea pigs sensitized with (S)5-Methyl-3-methylene-dihydro- furan-2-one,av is calculated by adding the test intensity and divided by the number of animals; in short: as §3
Cavia porcellus [25] = species on record: Cavia porcellus; experiment: Tested for effect on guinea pigs sensitized with (+/-)-5-Methyl-3-methylene-dihydro-furan-2-one, av is calculated by adding the test intensity and divided by the number of animals; in short: as §1
Cavia porcellus [26] = species on record: Cavia porcellus; experiment: Tested for effect on guinea pigs sensitized with (R)-5-Methyl-3-methylene -dihydro -furan-2-one, number of animals showing erythema and swelling of the test area; in short: as §2
Cavia porcellus [27] = species on record: Cavia porcellus; experiment: Tested for effect on guinea pigs sensitized with (R)-5-Methyl-3-methylene -dihydro -furan-2-one,number of animals showing erythema covering the part of the test area; in short: as §2
Cavia porcellus [28] = species on record: Cavia porcellus; experiment: Tested for effect on guinea pigs sensitized with (R)-5-Methyl-3-methylene -dihydro -furan-2-one,number of animals showing erythema covering the whole test area; in short: as §2
Cavia porcellus [29] = species on record: Cavia porcellus; experiment: Tested for effect on guinea pigs sensitized with (R)-5-Methyl-3-methylene -dihydro -furan-2-one,number of animals showing no reaction; in short: as §2
Cavia porcellus [30] = species on record: Cavia porcellus; experiment: Tested for effect on guinea pigs sensitized with (S)5-Methyl-3-methylene-dihydro- furan-2-one number of animals showing erythema and swelling of the test area.; in short: as §3
Cavia porcellus [31] = species on record: Cavia porcellus; experiment: Tested for effect on guinea pigs sensitized with (S)5-Methyl-3-methylene-dihydro- furan-2-one number of animals showing erythema covering the part of the test area; in short: as §3
Cavia porcellus [32] = species on record: Cavia porcellus; experiment: Tested for effect on guinea pigs sensitized with (S)5-Methyl-3-methylene-dihydro- furan-2-onenumber of animals showing erythema covering the whole test area; in short: as §3
Cavia porcellus [33] = species on record: Cavia porcellus; experiment: Tested for effect on guinea pigs sensitized with (+/-)-5-Methyl-3-methylene-dihydro-furan-2-one number of animals showing erythema and swelling of the test area; in short: as §1
Cavia porcellus [34] = species on record: Cavia porcellus; experiment: Tested for effect on guinea pigs sensitized with (+/-)-5-Methyl-3-methylene-dihydro-furan-2-one,number of animals showing erythema covering the part of the test area; in short: as §1
Cavia porcellus [35] = species on record: Cavia porcellus; experiment: Tested for effect on guinea pigs sensitized with (+/-)-5-Methyl-3-methylene-dihydro-furan-2-one,number of animals showing erythema covering the whole test area; in short: as §1
Cavia porcellus [36] = species on record: Cavia porcellus; experiment: Tested for effect on guinea pigs sensitized with (+/-)-5-Methyl-3-methylene-dihydro-furan-2-one,number of animals showing no reaction; in short: as §1
Cavia porcellus [37] = species on record: Cavia porcellus; experiment: Tested for effect on guinea pigs sensitized with (S)5-Methyl-3-methylene-dihydro- furan-2-one number of animals showing no reaction; in short: as §3

Question: `C=C1CC(C)OC1=O` (configuration not stated) was tested. Which “No. of sensitive animals” value (Cavia porcellus [1]) did it give?
Answer: 8

Question: What about the “No. of sensitive animals” value (Cavia porcellus [2]) of the same compound?
Answer: 6

Question: What about the “No. of sensitive animals” value (Cavia porcellus [3]) of the same compound?
Answer: 8

Question: And the “No. of sensitive animals” value (Cavia porcellus [4])?
Answer: 8

Question: What about the av (Cavia porcellus [5]) of the same compound?
Answer: 1.8 and 1.5

Question: What about the av (Cavia porcellus [6]) of the same compound?
Answer: 1.8 and 0.7

Question: What about the av (Cavia porcellus [7]) of the same compound?
Answer: 1.9 and 0.9

Question: What about the “No. of sensitive animals” value (Cavia porcellus [8]) of the same compound?
Answer: 8

Question: And the Skin tests intensity (Cavia porcellus [9])?
Answer: 1

Question: What about the Skin tests intensity (Cavia porcellus [10]) of the same compound?
Answer: 5

Question: What about the Skin tests intensity (Cavia porcellus [11]) of the same compound?
Answer: 6 and 4

Question: And the Skin tests intensity (Cavia porcellus [12])?
Answer: 0

Question: And the Skin tests intensity (Cavia porcellus [13])?
Answer: 2 and 4

Question: And the Skin tests intensity (Cavia porcellus [14])?
Answer: 0

Question: And the Skin tests intensity (Cavia porcellus [15])?
Answer: 0

Question: What about the Skin tests intensity (Cavia porcellus [16]) of the same compound?
Answer: 2

Question: What about the Skin tests intensity (Cavia porcellus [17]) of the same compound?
Answer: 1

Question: What about the Skin tests intensity (Cavia porcellus [18]) of the same compound?
Answer: 7

Question: What about the Skin tests intensity (Cavia porcellus [19]) of the same compound?
Answer: 0

Question: Which “No. of sensitive animals” value (Cavia porcellus [20]) does the source give for `C=C1C[C@@H](C)OC1=O` here?
Answer: 8

Question: And the “No. of sensitive animals” value (Cavia porcellus [21])?
Answer: 8

Question: And the “No. of sensitive animals” value (Cavia porcellus [22])?
Answer: 8

Question: And the av (Cavia porcellus [23])?
Answer: 1.3

Question: And the av (Cavia porcellus [24])?
Answer: 0.8

Question: And the av (Cavia porcellus [25])?
Answer: 1.7

Question: And the Skin tests intensity (Cavia porcellus [26])?
Answer: 3

Question: And the Skin tests intensity (Cavia porcellus [27])?
Answer: 1

Question: And the Skin tests intensity (Cavia porcellus [28])?
Answer: 4

Question: And the Skin tests intensity (Cavia porcellus [29])?
Answer: 0

Question: What about the Skin tests intensity (Cavia porcellus [30]) of the same compound?
Answer: 0

Question: What about the Skin tests intensity (Cavia porcellus [31]) of the same compound?
Answer: 3

Question: What about the Skin tests intensity (Cavia porcellus [32]) of the same compound?
Answer: 5

Question: What about the Skin tests intensity (Cavia porcellus [33]) of the same compound?
Answer: 6

Question: What about the Skin tests intensity (Cavia porcellus [34]) of the same compound?
Answer: 1

Question: What about the Skin tests intensity (Cavia porcellus [35]) of the same compound?
Answer: 1

Question: And the Skin tests intensity (Cavia porcellus [36])?
Answer: 0

Question: What about the Skin tests intensity (Cavia porcellus [37]) of the same compound?
Answer: 0
